Reference: ChEMBL document CHEMBL2331329, “Synthesis and biological evaluation of 2-(alkoxycarbonyl)-3-anilinobenzo[b]thiophenes and thieno[2,3-b]pyridines as new potent anticancer agents” (J Med Chem, 2013)
Active and inactive are the calls of the source. The rule behind the calls is not given here.

What was measured:
HT-29 [1] = experiment: Cell cycle arrest in human HT-29 cells assessed as accumulation at G2/M phase after 24 hrs by propidium iodide staining-based flow cytometry; format: functional
How it was run: (§1)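 Jurkat, HT-29 and HeLa cells in exponential growth (5 × 10^5 cells) treated 24 h at a range of concentrations. Fixed in ice-cold 70% ethanol, lysed with buffer containing RNase A and 0.1% Triton X-100, stained with propidium iodide. DNA content read by flow cytometry and the percentage of cells per cycle phase derived from DNA histograms.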

Jurkat [2] = experiment: Cell cycle arrest in human Jurkat cells assessed as accumulation at G2/M phase after 24 hrs by propidium iodide staining-based flow cytometry; format: functional; how it was run: as §1
[3] = Selectivity ratio of IC50 for human CEM cells to IC50 for human PHA-stimulated PBL cells; format: ADME, cell-based; conditions: CEM cells and PHA-stimulated PBL cells, read-out: Ratio IC50
[4] = Selectivity ratio of IC50 for human Jurkat cells to IC50 for human PHA-stimulated PBL cells; format: ADME, cell-based; conditions: Jurkat cells and PHA-stimulated PBL cells, read-out: Ratio IC50
Mus musculus = experiment: Toxicity in Balb/c mouse xenografted with mouse BNL 1ME A.7R.1 cells assessed as decrease in body weight at 5 mg/kg, ip; format: organism-based; parameters: dose 5 mg/kg, route intraperitoneal; conditions: in vivo
How it was run: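 Male Balb/c mice, 8 weeks old, given 10^7 syngeneic BNL 1ME A.7R.1 hepatoma cells subcutaneously in the dorsal region in 200 μL PBS. Randomised to groups of five. Dosed intraperitoneally once daily for 7 days at 5 mg/kg in 0.9% NaCl with 5% PEG 400 and 0.5% Tween 80, against vehicle and CA-4P. Tumours measured daily by caliper, V = AB2/2; body weight recorded. Mean ± SEM.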

HeLa [5] = experiment: Induction of apoptosis in human HeLa cells assessed as survivin phosphorylation on Thr32 after 24 to 48 hrs by Western Blot analysis; format: functional, cell-based
How it was run: (§2)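 HeLa cells exposed to 10 or 100 nM for 24 or 48 h, washed in ice-cold PBS, lysed on ice 30 min, spun at 15000g at 4 °C. 20 μg protein run on 7.5–15% SDS–PAGE, blotted to PVDF, blocked overnight at 4 °C. Primary antibodies 2 h at room temperature, peroxidase secondary 60 min, ECL detection, β-actin reprobe as loading control.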

[6] = Cytotoxicity against mouse BNL 1ME A.7R.1 cells; format: functional, cell-based
HeLa [7] = experiment: Induction of apoptosis in human HeLa cells assessed as Mcl-1 phosphorylation at 10 to 100 nM after 24 hrs by Western Blot analysis; format: functional, cell-based; how it was run: as §2
HeLa [8] = experiment: Induction of apoptosis in human HeLa cells assessed as PARP cleavage at 10 nM after 24 hrs by Western Blot analysis; format: functional, cell-based; how it was run: as §2
HeLa [9] = experiment: Induction of apoptosis in human HeLa cells assessed as Bcl-XL phosphorylation at 10 to 100 nM after 24 to 48 hrs by Western Blot analysis; format: functional, cell-based; how it was run: as §2
HeLa [10] = experiment: Induction of apoptosis in human HeLa cells assessed as caspase-9 cleavage at 10 to 100 nM after 24 to 48 hrs by Western Blot analysis; format: functional, cell-based; how it was run: as §2
HeLa [11] = experiment: Induction of apoptosis in human HeLa cells assessed as ROS production at 10 to 100 nM after 24 to 48 hrs by H2-DCFDA staining-based flow cytometry relative to control; format: functional, cell-based
How it was run: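 HeLa cells treated 24 or 48 h, then stained with H2-DCFDA or hydroethidine. ROS read by flow cytometry against untreated control. Mean ± SEM of three independent experiments.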

HeLa [12] = experiment: Induction of apoptosis in human HeLa cells assessed as mitochondrial membrane depolarization at 10 to 100 nM by JC-1 staining; format: functional, cell-based; conditions: TDE = time-dependent effect
How it was run: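 HeLa cells treated 24 or 48 h, then stained with the potentiometric dye JC-1. Proportion of cells with depolarised mitochondria read by flow cytometry. Mean ± SEM of three independent experiments.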

HeLa [13] = experiment: Cell cycle arrest in human HeLa cells assessed as accumulation at G2/M phase at 20 nM after 24 hrs by propidium iodide staining-based flow cytometry; format: functional; how it was run: as §1
Jurkat [14] = experiment: Cell cycle arrest in human Jurkat cells assessed as accumulation at G2/M phase at 20 nM after 24 hrs by propidium iodide staining-based flow cytometry; format: functional; how it was run: as §1
A549 [15] = experiment: Resistance index, ratio of IC50 for human A549-T12 cells to IC50 for human A549 cells; format: functional
How it was run: (§3)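 Mean ± SE of at least three independent experiments. Resistance ratio = IC50 in resistant line/IC50 in nonresistant line.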

[16] = Cytotoxicity against human A549-T12 cells after 72 hrs by MTT assay; format: functional, cell-based; conditions: A549, 72 h; how it was run: as §3
CCRF-CEM [17] = experiment: Resistance index, ratio of IC50 for human CEM/VBL100 cells to IC50 for human CEM cells; format: functional
How it was run: (§4)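 MTT viability test: 8 × 10^3 cells per well settled 18 h at 37 °C, 5% CO2, then given fresh medium with compound (from 10 mM DMSO stocks, final DMSO ≤0.25%) for 72 h. […] CEMVbl-100 is a vinblastine-selected P-gp line; LoVoDoxo is grown in Ham's F12 with 0.1 μg/mL doxorubicin. Resistance index = resistant IC50/parental IC50.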

[18] = Cytotoxicity against human CEM/VBL100 cells after 72 hrs by MTT assay; format: functional, cell-based; conditions: CEM/VBL100, 72 h; how it was run: as §4
CCRF-CEM [19] = experiment: Cytotoxicity against human CEM cells after 72 hrs by MTT assay; format: functional, cell-based; how it was run: as §4
LoVo = experiment: Resistance index, ratio of IC50 for human LoVo/DX cells to IC50 for human LoVo cells; format: functional; how it was run: as §4
HT-29 [20] = experiment: Cytotoxicity against human HT-29 cells after 72 hrs by MTT assay; format: functional, cell-based; conditions: HT-29, 72 h
[21] = Cytotoxicity against human SEM cells after 72 hrs by MTT assay; format: functional, cell-based
How it was run: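 Cells plated at 8 × 10^3 per well, 18 h at 37 °C, 5% CO2, then fresh medium with graded compound concentrations (DMSO ≤0.25%) for 72 h. Jurkat, SEM, HL-60 grown in RPMI-1640; A549, HeLa, HT-29, MCF-7 in DMEM; 10% FBS with penicillin/streptomycin. MTT viability read-out; IC50 vs 0.25% DMSO controls; mean ± SE of at least three independent experiments.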

HeLa [22] = experiment: Cytotoxicity against human HeLa cells after 72 hrs by MTT assay; format: functional, cell-based
A549 [23] = experiment: Cytotoxicity against human A549 cells after 72 hrs by MTT assay; format: functional, cell-based; conditions: A549, 72 h
HeLa [24] = experiment: Induction of apoptosis in human HeLa cells assessed as decrease in unphosphorylated Mcl-1 at 10 to 100 nM after 24 hrs by Western Blot analysis; format: functional, cell-based; how it was run: as §2
HT-29 [25] = experiment: Cell cycle arrest in human HT-29 cells assessed as accumulation at G2/M phase at >20 nM after 24 hrs by propidium iodide staining-based flow cytometry; format: functional; how it was run: as §1
Jurkat [26] = experiment: Cell cycle arrest in human Jurkat cells assessed as accumulation at G2/M phase at >20 nM after 24 hrs by propidium iodide staining-based flow cytometry; format: functional; how it was run: as §1

For `COC(=O)c1sc2cc(OC)ccc2c1Nc1cc(OC)c(OC)c(OC)c1`, the Activity (HT-29 [1]) was “Dose-dependent effect”, the Activity (Jurkat [2]) was “Dose-dependent effect” and the selectivity ratio [3] was 2000. The selectivity ratio [4] was 2000, the Activity (Mus musculus) was “Toxic” and the Activity (HeLa [5]) was “Active”. The IC50 [6] was 2.1 nM, the Activity (HeLa [7]) was “Active” and the Activity (HeLa [8]) was “Active”. The Activity (HeLa [9]) was “Active”, the Activity (HeLa [10]) was “Active” and the Activity (HeLa [11]) was “Active”. The Activity (HeLa [12]) was “tde”, the Activity (HeLa [13]) was “Active” and the Activity (Jurkat [14]) was “Active”. The “Ratio IC50” value (A549 [15]) was 1.5, the IC50 [16] was 12.6 nM and the “Ratio IC50” value (CCRF-CEM [17]) was 0.4. For the same compound, the IC50 [18] was 1.3 nM, the IC50 (CCRF-CEM [19]) was 3.2 nM and the “Ratio IC50” value (LoVo) was 1.3. It also gave an IC50 (HT-29 [20]) of 0.9 nM, an IC50 [21] of 10.3 nM and an IC50 (HeLa [22]) of 0.28 nM. The IC50 (A549 [23]) was 8.5 nM, the Activity (HeLa [24]) was “Active” and the Activity (HT-29 [25]) was over 80%. The Activity (Jurkat [26]) was over 80%.
